Bioassay records deposited in PubChem by several laboratories.
TPT1 inhibitor – inhibitors of Candida albicans tRNA 2'-phosphotransferase TPT1. recombinant caTPT1, FP RNA substrate dephosphorylation. inhibition, % at 5 µM. hit rate 0.81% among 300,000. AID 1962;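 active means inhibition above the mean of all tested compounds plus 3 SD, set per screening campaign, cut at about 24% in these data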
Rpn11 block – Rpn11 (human) deubiquitinase inhibition | inhibition, % at 20 µM | hit rate 0.59% among 360,000 | human 26S proteasome, Ub4-pepOG fluorescence polarization; 20S core pre-blocked with epoxomicin | O00487 | AID 588493;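 active means inhibition at 20 µM, scaled to each plate's controls, above about 33%, limit read from the data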
IDE cell inh – inhibits human insulin-degrading enzyme in HEK cells | P14735 | FAbetaB cleavage, fluorescence polarization | inhibition, % at 5.59 µM | hit rate 0.41% among 320,000 | AID 434962;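 active means percent inhibition above the average of all tested compounds plus 3 SD, set per screening campaign, cut at about 16% in these data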;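 further: IDE supplied by intact live HEK cells; FP after avidin binding of uncleaved biotin substrate so inhibition keeps polarization high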
HNF4A DNA FP – change in binding of human HNF4 alpha to DNA; P41235; HNF4a-FITC DNA binding, fluorescence polarization, 1 h; activity change, % at 10 µM; hit rate 0.3% among 360,000; in the data active means activity change above about 30%, passing the limit was not always enough
Target sequence (P41235 whole entry, looked up): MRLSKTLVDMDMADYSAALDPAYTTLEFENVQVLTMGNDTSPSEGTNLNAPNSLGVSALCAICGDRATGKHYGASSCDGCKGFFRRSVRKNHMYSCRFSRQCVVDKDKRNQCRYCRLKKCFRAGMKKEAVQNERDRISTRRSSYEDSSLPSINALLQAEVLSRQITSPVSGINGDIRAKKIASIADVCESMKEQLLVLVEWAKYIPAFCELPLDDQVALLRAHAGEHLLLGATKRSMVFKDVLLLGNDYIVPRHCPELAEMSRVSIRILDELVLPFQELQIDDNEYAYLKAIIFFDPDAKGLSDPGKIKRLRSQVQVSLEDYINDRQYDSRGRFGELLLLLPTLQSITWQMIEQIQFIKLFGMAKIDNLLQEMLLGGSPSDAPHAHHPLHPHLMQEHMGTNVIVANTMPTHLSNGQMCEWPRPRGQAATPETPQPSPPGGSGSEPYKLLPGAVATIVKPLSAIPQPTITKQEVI
CSN deneddyl inh – blocks human CSN-mediated cullin deneddylation; Purified CSN, SCF-Nedd8-OG deneddylation, fluorescence polarization; inhibition, % at 12.5 µM; hit rate 0.38% among 360,000; AID 651999;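 active means pattern-corrected inhibition above about 35%, with an unprinted fluorescence ratio check between 0.5 and 1.5, limit read from the data, passing the limit was not always enough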
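Assay system: purified human Csn5 enzyme expressed in HEK293T cells; Input: 0.24 nM Csn5 enzyme, final concentration; Reagent: 10 nM SCFSkp2-Nedd8OG; Compound dosing: 12.5 µM single point; Times: reaction 90 min, room temperature; Technique: fluorescence polarization readout.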
IDE cell activ – activators of human insulin-degrading enzyme in cells; P14735; HEK cells, FAbeta-B cleavage, fluorescence polarization; 0% vehicle, 100% cell-free pure enzyme wells; activation, % at 5.96 µM; hit rate 0.073% among 340,000; AID 493087;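 active means activation above the mean of all tested compounds plus 3 SD, set per screening campaign, cut at about 17% in these data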
IDE cell inh cf – cellular human IDE inhibition, confirmation. shares compounds with IDE cell inh. HEK cells, FAbetaB cleavage, fluorescence polarization. inhibition, % at 5.59 µM. hit rate 51% among 1,200. AID 435028;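 active means mean inhibition across triplicate wells above the cutoff set by the earlier primary insulin-degrading enzyme screen, cut at about 16% in these data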
HEK293 tox – kills HEK cells in IDE inhibitor counter-screen. shares compounds with IDE cell inh. HEK293 cytotoxicity, ATP luminescence. inhibition, % at 5.59 µM. hit rate 28% among 1,200; in the data active means inhibition above about 22%
Numbers stand for hits; . = inactive; / = no result given. Hits are enriched below; roughly 1.7% of the tested compounds scored in any of these assays.

SMILES	TPT1 inhibitor	Rpn11 block	IDE cell inh	HNF4A DNA FP	CSN deneddyl inh	IDE cell activ	IDE cell inh cf	HEK293 tox
Cc1cccc(C(=O)Oc2ccc(/C=N/O)cc2)c1	.	.	.	.	.	.	/	/
Cc1ccc(-n2c(SCC(=O)N3CCOCC3)nnc2-c2cccnc2)cc1C	.	.	19	.	.	.	.	.
COc1ccc(/C=C2\SC(=O)NC2=S)cc1OC	.	.	68	.	.	.	.	.
Cc1nnn(-c2nonc2N)c1C(=O)N/N=C/c1cccc2ccccc12	.	.	.	.	.	.	/	/
COc1ccc(S(=O)(=O)c2c(N)n(Cc3ccco3)c3nc4ccccc4nc23)cc1	.	.	23	.	.	.	.	.
COc1cccc(C2C=C(c3ccc(Br)s3)Nc3ncnn32)c1OC (stereo not given)	.	.	32	.	.	.	.	.
Cc1ccccc1Cn1c(CN2CCN(c3ccc(F)cc3)CC2)nc2c1c(=O)n(C)c(=O)n2C	.	/	.	/	/	/	/	/
O=C(Nc1ccc(N2CCN(c3ccc(C(F)(F)F)cn3)CC2)nc1)c1cccs1	.	.	17	.	.	.	.	31
CCOc1ccc(-c2nn(-c3ccccc3)cc2/C=C2\SC(=S)N(C3CCS(=O)(=O)C3)C2=O)cc1 (stereo not given)	.	.	.	.	.	.	/	/
CCC(=O)N1N=C(c2ccc(NS(C)(=O)=O)cc2)CC1c1ccc(N(C)C)cc1 (stereo not given)	.	.	.	.	.	.	/	/
NC(N)=N/N=C/c1ccc(Cl)cc1Cl	.	.	23	.	.	.	.	25
Nc1cc(N)nc(SCC(=O)Nc2ccc3c(c2)OCO3)n1	.	.	.	.	.	.	/	/
NS(=O)(=O)c1ccc(CCNC(=O)COc2ccc3c4c(c(=O)oc3c2)CCC4)cc1	.	.	.	.	.	.	/	/
Cc1cccc(OCC(=O)NCC(=O)N/N=C/c2cc(Br)ccc2OCc2ccccc2)c1	.	.	32.2	.	.	.	.	.
O=C(COc1ccc2c3c(c(=O)oc2c1)CCC3)N1CCN(c2ccccc2)CC1	.	.	18	.	.	.	.	.
CC(=O)NC(c1cccs1)c1cc([N+](=O)[O-])c2cccnc2c1O (stereo not given)	.	40.2	26.5	.	.	.	.	27.2
COc1ccc2c(C=O)c[nH]c2c1	.	.	.	.	.	.	/	/
CC(=O)NC(c1cccs1)c1cc(Cl)c2ccccc2c1O (stereo not given)	/	.	19.2	.	.	.	.	.
Cc1ccc(S(=O)(=O)NCC(C)n2nc(C)nc2C)cc1 (stereo not given)	.	.	.	.	.	.	/	/
O=C(NCc1ccco1)/C(=C/c1cccnc1)NC(=O)c1ccco1	.	.	.	.	.	.	/	/
CCN1CCc2c(sc(N)c2C#N)C1	.	.	.	.	.	.	/	/
CCS(=O)(=O)N1CCC(c2nc3ccccc3[nH]2)CC1	.	.	.	.	.	.	/	/
COc1cccc(N2CCN(S(=O)(=O)c3cc4c(cc3Cl)NC(=O)CO4)CC2)c1	.	.	.	.	.	.	/	/
Cc1occc1C(=O)N/N=C/c1ccc(-c2ccccc2)cc1	.	.	16.2	.	.	.	.	65.0
O=C(NCCCN1CCOCC1)C(=O)N/N=C/c1cccc2ccccc12	.	.	16.1	.	.	.	.	.
SMILES	TPT1 inhibitor	Rpn11 block	IDE cell inh	HNF4A DNA FP	CSN deneddyl inh	IDE cell activ	IDE cell inh cf	HEK293 tox
CCOc1ccc(Cn2c(=O)sc3ccccc32)cc1OC	.	.	.	.	.	.	/	/
COc1cc(/C=N/NC(=O)c2ccc(-c3ccccc3)cc2)cc(OC)c1OC	.	.	21.3	.	.	.	.	.
Cc1cc(NC(=O)C(C)SCC(=O)OCc2ccc([N+](=O)[O-])cc2)no1 (stereo not given)	.	.	.	.	.	.	/	/
CCCCCCSc1ccc(-c2nc3ccc(C)cn3c2NC2CCCCC2)cc1	.	.	.	.	.	.	/	/
O=C(Nc1cc(F)ccc1F)N1CCN(c2ccnc3cc(Cl)ccc23)CC1	.	.	22.5	.	.	.	.	.
O=C(O)c1cccc(-n2sc3ccccc3c2=O)c1	/	.	92.6	.	.	.	97.0	.
O=c1c2ccccc2sn1-c1ccccc1	.	.	64.5	.	.	.	32.0	97.7
CS(=O)(=O)Oc1ccc2c(c1)O/C(=C\C=C\c1ccccc1)C2=O	.	.	33	.	.	.	18	.
COc1ccc(N=C2NC(=O)/C(=C\c3ccco3)S2)cc1	.	.	.	.	.	.	/	/
Cc1cccc(C(=O)Nc2cccc(-c3ccc4nncn4n3)c2)c1	.	.	20.1	.	.	.	.	.
Nc1ccc(-c2c3ccc(=O)cc-3oc3cc(O)ccc23)c(C(=O)O)c1	/	.	49.2	.	.	.	28.4	.
O=C(CCc1ccccc1)NNC(=O)c1cc(Cl)ccc1O	.	.	.	.	.	.	/	/
O=C(NNC(=O)c1cccc2ccccc12)c1ccc(-c2ccccc2)cc1	.	.	18	.	.	.	.	47
Cc1ccc2[nH]c3c(N4CCOCC4)ncnc3c2c1	.	.	29	.	.	.	.	.
CC(C)C(=O)N[C@H]1CCC2C3CC=C4C[C@@H](O)CC[C@]4(C)C3CC[C@@]21C (stereo not given in full)	/	.	.	.	.	.	/	/
Cc1cccc(NC(=O)CNC(=O)Cn2cc(C(F)(F)F)cc(Cl)c2=O)c1C	/	.	/	.	.	.	/	/
Cc1ccccc1-n1sc2cc(F)ccc2c1=O	.	.	72.0	.	.	.	16.8	80.5
CS(=O)(=O)N(CC(=O)NCc1ccncc1)c1cc(Cl)ccc1Cl	.	.	.	.	.	.	/	/
COc1ccc(C(CC(=O)N2CCCC2)c2ccc(F)cc2)cc1 (stereo not given)	.	.	17.0	.	.	.	.	.
c1ccc2c(c1)[nH]c1c(N3CCCC3)ncnc12	.	.	16	.	.	.	.	49
C=CCN=C1NN=C(c2ccc3c(c2)OCCO3)CS1	.	.	.	.	.	.	/	/
CC(=O)Oc1ccc(/C=C2/Oc3ccccc3C2=O)cc1	.	.	28	.	.	.	66	.
CC(=O)NCCCc1nc2ccccc2n1Cc1cc(C)ccc1C	.	.	.	.	.	.	/	/
Cc1nc(N/C(N)=N/S(=O)(=O)c2ccc([N+](=O)[O-])cc2)nc2ccccc12	.	.	22.3	.	.	.	.	.
Cc1ccc(C2NC(=O)c3c(sc4c3CCN(C)C4)N2)o1 (stereo not given)	.	.	.	.	.	.	/	/
